Source: PubChem BioAssay
H9c2 TAG inh = inhibitors of triacylglycerol accumulation. H9c2 cells, Nile Red lipid (TAG) fluorescence; cells loaded with 200 µM oleic acid. inhibition, % at 12.5 µM. hit rate 0.66% among 230,000. AID 651582;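 active = pattern-corrected inhibition of lipid staining of at least 50% with the nuclear-stain viability signal not falling by more than 50%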;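 also: 0% = DMSO wells and 100% = triacsin C control wells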
SR-BI DiI inh = mouse SR-BI HDL lipid transfer inhibition; Q61009; ldlA[mSR-BI] CHO cells, DiI-HDL uptake fluorescence, 3 h; inhibition, % at 12.5 µM; hit rate 0.96% among 320,000; AID 488896;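 active = mean replicate inhibition of at least 70% and a set share of replicates each scoring 70 or more; inconclusive = meets just one of the two criteria; inactive = fails both criteria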;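 also: 0% = median of neutral control wells and 100% = median of positive control wells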
Target sequence (Q61009 whole entry, looked up): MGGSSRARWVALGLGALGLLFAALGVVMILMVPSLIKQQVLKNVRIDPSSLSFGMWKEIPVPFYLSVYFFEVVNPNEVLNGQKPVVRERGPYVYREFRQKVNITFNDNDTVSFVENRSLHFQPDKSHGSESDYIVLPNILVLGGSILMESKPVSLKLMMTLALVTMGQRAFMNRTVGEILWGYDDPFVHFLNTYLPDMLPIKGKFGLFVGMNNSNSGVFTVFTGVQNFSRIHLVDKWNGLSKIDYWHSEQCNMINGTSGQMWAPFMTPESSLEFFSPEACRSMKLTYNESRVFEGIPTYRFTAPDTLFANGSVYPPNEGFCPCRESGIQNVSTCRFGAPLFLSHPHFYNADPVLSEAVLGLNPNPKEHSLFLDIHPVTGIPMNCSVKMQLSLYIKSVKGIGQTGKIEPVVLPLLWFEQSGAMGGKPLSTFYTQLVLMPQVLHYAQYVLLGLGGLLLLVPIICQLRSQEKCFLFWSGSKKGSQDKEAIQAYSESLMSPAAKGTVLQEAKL
SMARCA2 activ = increases SMARCA2 function in MMTV reporter cells; AID 652017; MG213 cells, MMTV-luciferase reporter, dexamethasone, overnight; activation, % at 9.1 µM; hit rate 1% among 370,000; in the data active = activation above about 7.8%;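 also: 0% = vehicle wells and 100% = reference activator wells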
Vif inh = HIV Vif inhibition; HEK293T cells, Vif self-association by quenched fluorescence, imaging, 24 h; inhibition, % at 7.49 µM; hit rate 0.35% among 340,000; AID 602346; in the data active = inhibition above about 50%, passing the limit was not always enough; inconclusive = no clear call, values can overlap the other calls; inactive = below about 31%
SR-BI DiI-HDL act = activators of SR-BI mediated HDL lipid uptake | CHO ldlA[mSR-BI] cells, DiI-HDL uptake fluorescence, 3 h; 100 = double the neutral-control signal | activation, % at 12.5 µM | hit rate 0.096% among 320,000 | AID 504775;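 active = mean replicate activation of at least 60% and every replicate at or above 60%; inconclusive = mean or all-replicate condition met, but not both; inactive = mean below 60% and not all replicates reaching 60%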;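 also: 0% = median plate neutral-control signal and 100% = twice that signal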
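material = CHO ldlA[mSR-BI] cells | medium = Ham's F12 with 0.5% BSA, HEPES 25 mM, pH 7.4 | reagent = fluorescent DiI-HDL, 10 µg/mL final | compound dosing = single-point compound dose | incubation = 3 h, 37 °C | measured by = bottom-read fluorescence, 550/595 nm | measure = HDL uptake via cellular fluorescence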
* marks the source's active call; other numbers are inactive results; u = inconclusive; x = not tested or not shown. This is a sample that favours compounds with a hit; in the whole collection about 2.5% have one here.

SMILES	H9c2 TAG inh	SR-BI DiI inh	SMARCA2 activ	Vif inh	SR-BI DiI-HDL act
COc1ccc(NC(=O)c2ccc(CN3CCN(c4ccccc4)CC3)cc2)cc1OC	x	76*	x	6	-76
CCC(C)C(=O)Nc1nc(C)c(-c2csc(Nc3cc(OC)ccc3OC)n2)s1 (stereo unspecified)	25	80*	1	-7	-80
CCc1nc2c(oc3ccccc32)c(=O)[nH]1	3	-18	2	2	18
O=S(=O)(c1cccc(COc2ccc(Cl)cc2Cl)c1)N1CCOCC1	-11	72*	-1	-6	-72
COC(=O)CCN1CCSCCS1(=O)=O	x	x	-4	x	x
COc1cc(NC(=O)c2ccc3c(c2)OCCO3)ccc1NC(=O)c1cccs1	19	74*	-1	3	-74
CCn1c(C)c(C)c2cc(C(=O)NCCN3CCCCCC3)ccc21	x	75*	2	8	-75
CCOC(=O)C1(Cc2ccccc2)CCN(Cc2csc(C(C)=O)c2)CC1	-1	-10	-4	119*	10
O=C(NCc1cccs1)C1CCCN(S(=O)(=O)c2cccc3ccccc23)C1 (stereo unspecified)	x	x	-4	x	x
COC(=O)c1ccc(C(=O)OC)c(NC(=O)CN2CCN(c3ccccc3)CC2)c1	x	40	1	-1	-40
O=C(CSC1=NCCS1)Nc1nc2c(s1)CCCC2	x	-9	7.9*	-6	9
CCCCCC(=O)NC1CCCCN(Cc2ccccc2C)C1=O (stereo unspecified)	x	x	-1	x	x
Nc1ccc(-c2c3ccc(=O)cc-3oc3cc(O)ccc23)c(C(=O)O)c1	2	-18	x	73*	18
COc1ccccc1Cc1c(C(C)(C)C)nc2c(C)cc(Br)cn12	x	x	-5	x	x
CCN(CC)c1cc(C)c2cc(NC(=O)c3ccc(Br)o3)ccc2n1	34	73*	1	-30	-73
COc1cc(C(=O)Nc2sc(C)c(C)c2C(=O)O)cc(OC)c1OC	-4	-2	-2	-1	2
CCOC(=O)C1CSCCS(=O)(=O)N1Cc1cc(F)ccc1Br (stereo unspecified)	x	x	-4	x	x
C=CCn1c(SCC(N)=O)nnc1-c1ccc(C)cc1	x	x	-7	x	x
O=C(Nc1ccc(N2CCCC2)cc1)c1cccc(Cl)c1	x	86*	4	13	-86
O=[N+]([O-])c1ccccc1C=NNC(=S)NN=Cc1ccccc1[N+](=O)[O-]	20	43	5	5	-43
C=CC[C@]12C[C@@]3(O[C@H](c4ccccn4)N=C3C[C@H](c3ccc(OC)cc3)[C@H]1C)N(C1CCN(Cc3ccccc3)CC1)C2=O	x	x	-5	x	x
N#Cc1ccc(S(=O)(=O)NC(=O)[C@H]2O[C@@H](n3ccc(=O)[nH]c3=O)[C@H](O)[C@@H]2O)cc1	x	x	-5	x	x
COc1ccc(NS(=O)(=O)c2cc([N+](=O)[O-])ccc2N/N=C\c2c(C)[nH]c3ccccc23)cc1	-81	2	-3	2	-2
Cc1cccc(NC(=O)CSc2nnc(C3CC3)n2CC2CCCO2)c1C (stereo unspecified)	x	-16	-2	-6	16
COc1ccc(/C=C/C(=O)c2cc(F)ccc2OC(=O)c2ccccc2)cc1OC	80*	x	-3	x	x
SMILES	H9c2 TAG inh	SR-BI DiI inh	SMARCA2 activ	Vif inh	SR-BI DiI-HDL act
CC(=O)c1ccc(S(=O)(=O)NCC2CCN(C(=O)C(=O)c3cc4ccccc4o3)CC2)cc1	x	x	-5	x	x
O=C(Cc1ccccc1)Nc1ccc2c(c1)CCC2	4	5	0	-6	-5
C(=N\Nc1nc2ccccc2[nH]1)/c1cccc2cccnc12	67*	-3	-3	-2	3
CCNC(=S)NNC(=O)c1ccncc1	-5	-17	1	9	17
COc1cc(NC(=S)NC(=O)c2c(OC)cccc2OC)ccc1NC(=O)c1cccs1	22	74*	-1	x	-74
CCCc1cc(=O)c2ccc(OCC(C)=O)cc2o1	-9	17	-2	11	-17
CCCSc1nc(SCC(=O)NCc2ccccc2)c2c3c(sc2n1)COC(C)(C)C3	56*	-8	0	12	8
Cc1ccc(NS(=O)(=O)c2cc([N+](=O)[O-])ccc2NNC(=S)Nc2cc(C)ccc2C)c(C)c1	x	79*	-3	-15	-79
Cc1cc(N/N=C/c2ccc(N(C)C)cc2)nc(NCc2ccccc2)n1	9	81*	-5	14	-81
Cc1ccc(NC(=O)c2ccc3c(c2)CCN3S(C)(=O)=O)cc1	-2	x	1	-3	x
O=C(CCCN1C(=O)c2ccccc2C1=O)Nc1nncs1	x	-15	-5	60*	15
COCCn1c(C)cc(/C=C2/NC(=O)N(c3cccc(Cl)c3)C2=O)c1C	x	41	-3	-3	-41
Cn1nc(-c2ccc(Cl)cc2)c2cc(C(=O)NCCCN3CCCC3)sc21	38	76*	0	2	-76
O=C1C2C3C=CC(C3)C2C(=O)N1c1ccc(-c2nc(-c3ccccc3)nc3ccccc23)cc1 (stereo unspecified)	x	x	-4	x	x
CC(=O)N/N=C/c1c(C)[nH]n(-c2ccccc2)c1=O	-1	-4	-2	0	4
CC(C)c1ccc(Oc2cccc3c2S(=O)(=O)N([C@H](C)c2ccccc2)C[C@@H](COCc2ccccc2)O3)cc1	x	x	-2	x	x
Cc1ccc2nc3c(cc(S(=O)(=O)c4ccccc4)c(=N)n3Cc3ccco3)c(=O)n2c1	-5	5	2	1	-5
CCSc1nnc(-c2ccco2)n1C	x	x	2	x	x
FC(F)(F)c1cc(N2CCOCC2)nc(-c2ccccc2)n1	x	18	-4	-2	-18
COc1ccc(S(=O)(=O)N(C)C2CCN(C)CC2)cc1	-16	-263	-2	14	263*
CC1CCc2c(nc3ncnn3c2N2CCN(c3ccccc3F)CC2)C1 (stereo unspecified)	-2	-11	-2	x	11
CCOC(=O)/C=c1/s/c(=C\c2c(OC)ccc3ccccc23)c(=O)n1CC(=O)NCC1CCCO1 (stereo unspecified)	-15	-286	-3	22	u
CN1CCCN(S(=O)(=O)c2ccc3c(c2)CCC(=O)N3)CC1	x	x	-1	x	x
COc1cc(OC)c2c(-c3ccccc3)cc(=O)oc2c1C(CCN1CCCC(C)C1)c1ccc(N(C)C)cc1 (stereo unspecified)	94*	5	0	1	-5
COC(=O)c1cccc(NC(=O)Cc2nc(-c3ccccc3)sc2-c2ccc(C)cc2)c1	x	71*	0	-1	-71
O=C(Nc1cccc(NC(=O)c2cccs2)c1)c1ccc([N+](=O)[O-])o1	61*	x	3	x	x
Cc1noc(/C=C/c2ccco2)c1S(=O)(=O)N1CCC(C(=O)N(C)Cc2ccccc2)CC1	x	6	-4	2	-6
